Bioassay records deposited in PubChem by several laboratories.
UPR XBP1 act = activators of adaptive arm of unfolded protein response (XBP1); CHO-XBP1 luciferase reporter, IRE1-XBP1 UPR activation, luminescence; percent of tunicamycin response, DMSO as zero; activation, % at 20 µM; 0.33% of 330,000 active;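 active = versus positive control, 20 µM dose yields 30% or more activation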;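 also: 100% = tunicamycin at 10 µg/mL and 0% = DMSO only wells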
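incubation = overnight seeding at 37 °C, 6 h compound treatment at 37 °C | assay system = CHO-XBP1 cells stably carrying IRE1-XBP1-driven luciferase reporter | input = 1000 cells per well | detection = luciferase luminescence | dosing = single point, 20 µM final compound, 1% DMSO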
CHOP UPR activ = activators of apoptotic arm of unfolded protein response (CHOP); CHO-CHOP luciferase reporter, UPR activation, luminescence; percent of tunicamycin response over DMSO baseline; activation, % at 10 µM; 0.34% of 330,000 active;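 active = at 10 µM dose, activation of 40% or more, normalized to positive control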;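 also: 100% = tunicamycin at 10 µg/mL and 0% = DMSO alone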
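Assay system: CHO cells with stable CHOP pathway luciferase reporter; Buffer or medium: F12 plus 10% serum; Times: 16-18 h cell attachment, then 6 h compound exposure, 37 °C; Signal: luciferase luminescence; Read-out basis: percent activation relative to tunicamycin control; Control set: tunicamycin high control, DMSO low control.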
TLR4-MyD88 BLA = TLR4-MyD88 interaction inhibition in cells. HeLa CL3-4 TLR4/MyD88 BLA complementation, FRET ratio. inhibition, % at 8.4 µM. 0.18% of 200,000 active; in the data active = inhibition above about 25%;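 also: 0% = vehicle and 100% = reference inhibitor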
CHOP inhibitor = CHOP inhibition in unfolded protein response | CHO-K1 CHOP-promoter luciferase, tunicamycin-induced, 15-18 h | inhibition, % at 10 µM | 3.8% of 220,000 active;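 active = compounds that reduced the stress-induced luciferase reporter signal by more than about 70% of percent inhibition, limit read from the data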;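 also: 0% = tunicamycin plus vehicle and 100% = wells without tunicamycin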
NOD2 RIPK2 PPI = blocks binding of human NOD2 to RIPK2; 0.38% of 360,000 active; inhibition, % at 4.98 µM; O43353; CHO BLA complementation NOD2-RIPK2, CCF4 ratio; AID 624267; in the data active = inhibition above about 21%;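 also: 0% = vehicle only and 100% = reference blocker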
TLR9-MyD88 inh = inhibitors of human TLR9-MyD88 binding; CHO BLA complementation TLR9-MyD88, CCF4 FRET ratio; inhibition, % at 4.98 µM; AID 504734; 0.21% of 340,000 active; Q9NR96+Q99836;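 active = inhibition above the mean over all tested compounds plus 3 SD, cut at about 21% in these data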;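 also: 0% = DMSO only wells and 100% = clavulanate BLA inhibitor control wells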
Target sequence (Q99836 whole entry, looked up): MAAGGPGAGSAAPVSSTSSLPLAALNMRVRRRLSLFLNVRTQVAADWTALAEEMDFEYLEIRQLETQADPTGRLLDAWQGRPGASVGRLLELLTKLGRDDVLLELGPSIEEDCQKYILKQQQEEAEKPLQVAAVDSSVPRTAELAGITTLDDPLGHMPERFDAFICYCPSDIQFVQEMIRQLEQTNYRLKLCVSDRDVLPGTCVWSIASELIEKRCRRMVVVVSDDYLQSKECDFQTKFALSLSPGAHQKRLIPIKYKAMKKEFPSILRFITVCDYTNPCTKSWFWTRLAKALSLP
Target sequence (Q9NR96 whole entry, looked up): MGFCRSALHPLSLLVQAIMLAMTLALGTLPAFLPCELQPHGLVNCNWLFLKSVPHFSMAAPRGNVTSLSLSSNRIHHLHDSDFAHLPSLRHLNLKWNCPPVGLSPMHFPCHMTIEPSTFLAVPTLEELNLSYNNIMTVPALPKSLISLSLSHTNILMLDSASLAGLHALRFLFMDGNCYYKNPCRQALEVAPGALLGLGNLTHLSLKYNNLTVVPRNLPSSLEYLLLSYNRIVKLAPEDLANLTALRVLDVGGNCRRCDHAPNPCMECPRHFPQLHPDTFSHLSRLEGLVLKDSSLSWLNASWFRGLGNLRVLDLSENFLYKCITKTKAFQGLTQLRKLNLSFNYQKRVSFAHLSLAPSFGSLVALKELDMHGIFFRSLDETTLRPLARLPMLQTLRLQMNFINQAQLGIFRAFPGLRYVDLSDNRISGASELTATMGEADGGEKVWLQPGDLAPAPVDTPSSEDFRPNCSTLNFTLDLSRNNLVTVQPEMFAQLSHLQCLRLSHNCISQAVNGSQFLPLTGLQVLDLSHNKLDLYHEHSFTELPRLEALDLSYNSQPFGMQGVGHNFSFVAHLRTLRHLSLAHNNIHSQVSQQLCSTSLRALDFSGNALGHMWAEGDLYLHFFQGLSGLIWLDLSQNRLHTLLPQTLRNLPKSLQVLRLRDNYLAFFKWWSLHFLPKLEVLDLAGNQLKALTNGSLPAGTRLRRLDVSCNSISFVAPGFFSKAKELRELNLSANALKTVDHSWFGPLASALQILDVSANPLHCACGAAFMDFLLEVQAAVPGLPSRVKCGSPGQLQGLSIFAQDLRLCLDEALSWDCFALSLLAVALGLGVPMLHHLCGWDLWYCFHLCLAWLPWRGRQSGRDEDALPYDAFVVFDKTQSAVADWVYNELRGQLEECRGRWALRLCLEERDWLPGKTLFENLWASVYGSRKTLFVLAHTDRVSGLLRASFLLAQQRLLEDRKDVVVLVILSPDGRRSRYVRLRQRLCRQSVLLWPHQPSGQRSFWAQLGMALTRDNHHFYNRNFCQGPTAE
NOD2-RIPK2 conf = NOD2-RIPK2 interaction inhibition confirmed | AID 624370 | inhibition, % at 4.98 µM | shares compounds with NOD2 RIPK2 PPI | CHO cells, NOD2-RIPK2 BLA complementation, CCF4 FRET | 70% of 1,200 active;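 active = mean inhibition across replicates above a set limit taken from the earlier primary screen, cut at about 21% in these data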;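 also: 0% = DMSO-only wells and the high end = clavulanate BLA-blocked wells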
NOD2 BLA counter = NOD2-RIPK2 counterscreen BLA reporter activity. 57% of 1,200 active. AID 624371. inhibition, % at 4.98 µM. CHO BLA reporter, CCF4 FRET ratio. shares compounds with NOD2 RIPK2 PPI;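 active = mean inhibition above the low-control mean inhibition plus three low-control SD, cut at about 11% in these data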;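 also: 0% = DMSO only wells and 100% = clavulanate high control wells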
Numbers without * were called inactive; . = no result shown. The sample as a whole holds a higher share of hits than the screen did.

SMILES	UPR XBP1 act	CHOP UPR activ	TLR4-MyD88 BLA	CHOP inhibitor	NOD2 RIPK2 PPI	TLR9-MyD88 inh	NOD2-RIPK2 conf	NOD2 BLA counter
COC(=O)C1=C(c2ccc(Cl)c(C(F)(F)F)c2)C[C@@H]2CC[C@H]1N2C(=O)NCC1CC1	0.2	0.4	.	.	1.8	-2.2	.	.
COc1cc(/C=C/c2nc3ccccc3c(=O)n2-c2cccc(O)c2)ccc1O	5.5	0.5	.	29.4	21.0*	13.6	5.0	13.6*
N#CC1c2ccccc2-n2nncc2CN1Cc1cc(Cl)cc(Cl)c1 (centres undefined)	.	.	.	.	58.8*	12.9	43.4*	-2.5
CCOC(=O)[C@]12Cc3cc(Cl)ccc3[C@H]1N(C)C(=O)c1ccccc12	.	.	.	.	-13.6	.	.	.
O=C1NC2C(=CC(O)C(O)C2O)c2cc3c(c(O)c21)OCO3 (centres undefined)	.	.	.	.	29.9*	-1.0	26.8*	-7.4
COC(=O)C1=C(c2ccc3ccccc3c2)C[C@@H]2CC[C@H]1N2C	-2.6	-0.4	.	.	-0.7	-5.2	.	.
COc1cccc(NP(=O)(Oc2ccccc2)Oc2ccccc2)c1	-1.7	-0.9	9.2	15.6	6.3	6.0	.	.
C[n+]1c(-c2ccccc2)c2cc(N)ccc2c2ccc(N)cc21	-13.5	-1.6	.	.	27.8*	11.3	-0.7	-2.6
CC(C)(C)n1nnnc1C(c1ccnc2ccccc12)N1CCC2(CC1)C(=O)NCN2c1ccccc1 (centres undefined)	.	.	.	.	-2.8	.	.	.
O=[N+]([O-])c1cccc2c([As](=O)(O)O)cccc12	5.9	-1.2	.	6.7	-0.9	-4.6	.	.
CN1C(=O)CN=C(c2ccc[nH]2)c2cc(Cl)ccc21 (tested in a mixture with another compound)	.	.	.	.	-7.6	10.6	.	.
Cc1c(N=Nc2c(O)n(Cc3ccccc3)c(=O)[nH]c2=O)c(=O)n(-c2ccccc2)n1C	-0.8	-1.1	5.7	59.1	-8.2	1.3	.	.
CCOC(=O)[C@]12Cc3cc(Cl)ccc3[C@H]1N(C(C)C)C(=O)c1ccccc12	.	.	.	.	30.5*	.	66.8*	2.8
COC(=O)C1=C(c2ccccc2)C[C@@H]2CC[C@H]1N2C(=O)NCC1CC1	1.8	-0.7	.	.	-1.6	4.4	.	.
S=C(NC1CCCCC1)N1CCC(c2cnc[nH]2)CC1	-6.5	2.2	.	12.5	-21.5	-1.3	.	.
O=C1NC2C(O)C(O)C(O)C(O)C2c2cc3c(c(O)c21)OCO3 (centres undefined)	.	.	.	.	22.1*	3.6	29.0*	-1.8
N[C@@H](Cn1cc(I)c(=O)[nH]c1=O)C(=O)O	.	.	.	-6.8	.	.	.	.
COC(=O)C1=C(C(=O)OC)C2OC1c1cc3ccccc3cc12	.	.	.	.	88.1*	17.9	86.2*	19.3*
O=c1c(C=NCc2cccs2)c(O)n(C2CCCCC2)c(=O)n1C1CCCCC1	-1.9	-2.8	4.5	25.2	-20.0	1.4	.	.
CCOC(=O)[C@]12Cc3cc(Cl)ccc3[C@H]1N(C1CCCCC1)C(=O)c1ccccc12	.	.	.	.	66.1*	.	68.0*	-0.2
Cc1cc(C)cc(N2C(=O)NC(=O)/C(=C\c3cc(C)n(C)c3C)C2=O)c1	-0.3	-0.9	-11.0	9.7	5.2	-11.3	.	.
COc1ccc(CN2Cc3cnnn3-c3ccccc3C2C#N)cc1 (centres undefined)	.	.	.	.	45.1*	-8.0	13.2	-5.6
CC(=O)OCC12CC(OC(=O)CC(C)C)C(C)=CC1OC1C(O)C(OC(C)=O)C2(C)C12CO2 (centres undefined)	.	.	.	.	22.9*	-10.1	23.2*	-7.3
O=C1NC2C(=CC(O)C(O)C2O)c2cc3c(cc21)OCO3 (centres undefined)	.	.	.	.	15.4	4.2	.	.
